Test results published in ChEMBL document CHEMBL5653631, “A Potent and Selective ULK1 Inhibitor Suppresses Autophagy and Sensitizes Cancer Cells to Nutrient Stress” (iScience, 2018).

Key:
[1] = molecular target: T1, Mitogen-activated protein kinase 13 (Homo sapiens) (UniProt O15264); experiment: Inhibition of human recombinant p38delta at 40 nM in presence of ATP by radiometric assay relative to control
T1 sequence (whole entry): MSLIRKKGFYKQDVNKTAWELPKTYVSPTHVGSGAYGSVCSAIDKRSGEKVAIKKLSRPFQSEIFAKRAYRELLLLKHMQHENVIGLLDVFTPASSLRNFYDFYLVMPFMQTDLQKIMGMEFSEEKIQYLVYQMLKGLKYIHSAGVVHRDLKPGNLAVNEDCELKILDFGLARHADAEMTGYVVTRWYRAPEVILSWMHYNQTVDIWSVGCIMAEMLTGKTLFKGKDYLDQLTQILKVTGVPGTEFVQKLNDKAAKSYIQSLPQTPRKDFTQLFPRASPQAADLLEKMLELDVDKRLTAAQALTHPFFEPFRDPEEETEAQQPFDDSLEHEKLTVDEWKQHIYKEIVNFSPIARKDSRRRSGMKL

[2] = molecular target: T2, Serine/threonine-protein kinase BRSK1 (Homo sapiens) (UniProt Q8TDC3); experiment: Inhibition of human recombinant BRSK1 at 40 nM in presence of ATP by radiometric assay relative to control
T2 sequence (whole entry): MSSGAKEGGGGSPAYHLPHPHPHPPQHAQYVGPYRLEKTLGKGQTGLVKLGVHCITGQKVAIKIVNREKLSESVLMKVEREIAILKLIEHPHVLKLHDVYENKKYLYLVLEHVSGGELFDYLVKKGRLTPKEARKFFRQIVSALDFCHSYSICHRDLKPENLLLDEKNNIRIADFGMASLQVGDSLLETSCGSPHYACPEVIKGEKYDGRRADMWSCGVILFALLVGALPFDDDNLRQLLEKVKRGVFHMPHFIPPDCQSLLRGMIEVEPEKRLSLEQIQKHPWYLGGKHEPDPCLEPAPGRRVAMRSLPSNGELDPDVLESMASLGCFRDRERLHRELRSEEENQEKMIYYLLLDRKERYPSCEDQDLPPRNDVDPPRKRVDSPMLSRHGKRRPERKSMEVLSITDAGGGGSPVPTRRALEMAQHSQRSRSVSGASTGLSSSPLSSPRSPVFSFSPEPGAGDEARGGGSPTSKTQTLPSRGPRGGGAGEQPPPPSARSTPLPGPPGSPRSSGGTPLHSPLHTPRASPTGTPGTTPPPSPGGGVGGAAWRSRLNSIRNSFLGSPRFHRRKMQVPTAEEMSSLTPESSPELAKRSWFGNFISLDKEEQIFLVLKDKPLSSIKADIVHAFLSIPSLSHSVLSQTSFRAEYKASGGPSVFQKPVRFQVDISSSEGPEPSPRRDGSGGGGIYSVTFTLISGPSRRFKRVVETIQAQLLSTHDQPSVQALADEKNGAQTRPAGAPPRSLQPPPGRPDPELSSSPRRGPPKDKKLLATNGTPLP
How it was run: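 Recombinant human kinase panel (327 kinases) run as radiometric activity assays, each kinase in duplicate at one compound concentration. Activity remaining expressed relative to vehicle control; percent inhibition taken as 100% minus % activity remaining.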

[3] = molecular target: T3, Serine/threonine-protein kinase 17A (Homo sapiens) (UniProt Q9UEE5); experiment: Inhibition of human recombinant DRAK1 at 40 nM related to control ULK1
T3 sequence (whole entry): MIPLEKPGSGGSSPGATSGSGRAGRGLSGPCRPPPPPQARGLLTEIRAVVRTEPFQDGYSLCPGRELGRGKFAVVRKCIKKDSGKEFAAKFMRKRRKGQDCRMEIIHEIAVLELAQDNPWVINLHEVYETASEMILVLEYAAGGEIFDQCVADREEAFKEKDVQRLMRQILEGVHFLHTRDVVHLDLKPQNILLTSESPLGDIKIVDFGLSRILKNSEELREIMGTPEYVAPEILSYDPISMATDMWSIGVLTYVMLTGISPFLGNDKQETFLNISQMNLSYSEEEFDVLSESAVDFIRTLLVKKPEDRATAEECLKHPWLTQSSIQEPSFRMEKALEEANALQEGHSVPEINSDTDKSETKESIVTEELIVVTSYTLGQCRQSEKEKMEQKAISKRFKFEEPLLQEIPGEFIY

[4] = molecular target: T4, Serine/threonine-protein kinase Sgk1 (Homo sapiens) (UniProt O00141); experiment: Inhibition of human recombinant SGK1 at 40 nM related to control ULK1
T4 sequence (whole entry): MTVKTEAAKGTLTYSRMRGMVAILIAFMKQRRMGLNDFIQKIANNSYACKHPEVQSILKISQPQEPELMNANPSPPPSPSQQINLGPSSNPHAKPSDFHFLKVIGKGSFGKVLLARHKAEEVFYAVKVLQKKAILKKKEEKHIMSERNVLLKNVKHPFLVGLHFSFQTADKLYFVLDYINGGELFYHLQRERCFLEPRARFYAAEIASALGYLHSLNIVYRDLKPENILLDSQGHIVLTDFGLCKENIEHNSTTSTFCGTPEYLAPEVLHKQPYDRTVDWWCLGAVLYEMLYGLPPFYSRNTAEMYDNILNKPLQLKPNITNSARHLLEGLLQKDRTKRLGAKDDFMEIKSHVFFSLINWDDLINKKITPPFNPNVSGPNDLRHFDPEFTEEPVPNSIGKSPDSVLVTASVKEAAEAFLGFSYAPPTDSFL

[5] = molecular target: Serine/threonine-protein kinase WNK3 (Homo sapiens) (UniProt Q9BYP7); experiment: Inhibition of human recombinant Wnk3 at 40 nM in presence of ATP by radiometric assay relative to control
[6] = molecular target: T5, Testis-specific serine/threonine-protein kinase 4 (Homo sapiens) (UniProt Q6SA08); experiment: Inhibition of human recombinant TSSK4 at 40 nM related to control ULK1
T5 sequence (whole entry): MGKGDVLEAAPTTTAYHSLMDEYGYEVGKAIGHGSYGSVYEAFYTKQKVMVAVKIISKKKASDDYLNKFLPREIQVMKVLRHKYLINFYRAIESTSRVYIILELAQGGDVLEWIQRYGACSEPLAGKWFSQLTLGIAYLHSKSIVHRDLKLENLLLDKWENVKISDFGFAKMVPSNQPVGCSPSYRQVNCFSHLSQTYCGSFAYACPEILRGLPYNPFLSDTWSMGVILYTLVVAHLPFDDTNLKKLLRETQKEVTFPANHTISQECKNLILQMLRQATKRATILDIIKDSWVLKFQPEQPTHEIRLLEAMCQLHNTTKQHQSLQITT

[7] = molecular target: Receptor tyrosine-protein kinase erbB-4 (Homo sapiens) (UniProt Q15303); experiment: Inhibition of human recombinant ErbB4 at 500 nM related to control ULK1
Chain of Receptor tyrosine-protein kinase erbB-4 (Homo sapiens) (Q15303 whole entry): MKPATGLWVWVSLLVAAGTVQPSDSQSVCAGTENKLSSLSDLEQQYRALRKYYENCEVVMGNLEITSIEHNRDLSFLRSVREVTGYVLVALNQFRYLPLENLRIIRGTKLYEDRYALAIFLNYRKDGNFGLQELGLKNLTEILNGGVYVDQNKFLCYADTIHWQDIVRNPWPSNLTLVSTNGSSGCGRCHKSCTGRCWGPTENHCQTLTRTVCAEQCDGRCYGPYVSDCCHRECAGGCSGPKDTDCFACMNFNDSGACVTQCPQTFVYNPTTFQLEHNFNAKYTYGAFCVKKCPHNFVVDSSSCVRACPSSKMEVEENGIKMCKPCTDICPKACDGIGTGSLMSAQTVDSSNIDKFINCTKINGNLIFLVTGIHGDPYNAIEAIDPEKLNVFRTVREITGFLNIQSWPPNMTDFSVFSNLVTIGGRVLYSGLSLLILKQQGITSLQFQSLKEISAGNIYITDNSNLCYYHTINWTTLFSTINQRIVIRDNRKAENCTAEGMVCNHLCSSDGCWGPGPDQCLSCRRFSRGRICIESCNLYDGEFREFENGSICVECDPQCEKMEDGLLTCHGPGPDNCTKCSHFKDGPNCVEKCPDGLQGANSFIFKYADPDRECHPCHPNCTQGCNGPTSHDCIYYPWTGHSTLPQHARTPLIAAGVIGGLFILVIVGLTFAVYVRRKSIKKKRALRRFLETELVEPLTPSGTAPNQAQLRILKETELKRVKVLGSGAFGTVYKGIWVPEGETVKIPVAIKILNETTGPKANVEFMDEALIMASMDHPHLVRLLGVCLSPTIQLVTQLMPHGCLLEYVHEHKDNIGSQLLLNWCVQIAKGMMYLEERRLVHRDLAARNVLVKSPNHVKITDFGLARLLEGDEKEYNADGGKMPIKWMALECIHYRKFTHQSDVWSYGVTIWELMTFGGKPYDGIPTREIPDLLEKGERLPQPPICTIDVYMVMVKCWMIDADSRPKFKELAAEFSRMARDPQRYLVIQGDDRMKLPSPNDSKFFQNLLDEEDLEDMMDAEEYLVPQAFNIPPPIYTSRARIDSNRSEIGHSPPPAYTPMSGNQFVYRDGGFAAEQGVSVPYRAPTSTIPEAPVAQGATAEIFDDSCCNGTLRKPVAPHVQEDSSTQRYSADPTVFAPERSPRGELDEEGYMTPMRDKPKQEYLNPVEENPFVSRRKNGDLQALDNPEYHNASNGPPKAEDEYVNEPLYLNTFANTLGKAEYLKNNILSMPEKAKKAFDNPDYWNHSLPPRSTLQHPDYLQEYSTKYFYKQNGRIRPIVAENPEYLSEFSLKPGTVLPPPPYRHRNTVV

[8] = molecular target: Transcription initiation factor TFIID subunit 1-like (Homo sapiens) (UniProt Q8IZX4); experiment: Inhibition of human recombinant TAF1L at 500 nM related to control ULK1
Chain of Transcription initiation factor TFIID subunit 1-like (Homo sapiens) (Q8IZX4 whole entry): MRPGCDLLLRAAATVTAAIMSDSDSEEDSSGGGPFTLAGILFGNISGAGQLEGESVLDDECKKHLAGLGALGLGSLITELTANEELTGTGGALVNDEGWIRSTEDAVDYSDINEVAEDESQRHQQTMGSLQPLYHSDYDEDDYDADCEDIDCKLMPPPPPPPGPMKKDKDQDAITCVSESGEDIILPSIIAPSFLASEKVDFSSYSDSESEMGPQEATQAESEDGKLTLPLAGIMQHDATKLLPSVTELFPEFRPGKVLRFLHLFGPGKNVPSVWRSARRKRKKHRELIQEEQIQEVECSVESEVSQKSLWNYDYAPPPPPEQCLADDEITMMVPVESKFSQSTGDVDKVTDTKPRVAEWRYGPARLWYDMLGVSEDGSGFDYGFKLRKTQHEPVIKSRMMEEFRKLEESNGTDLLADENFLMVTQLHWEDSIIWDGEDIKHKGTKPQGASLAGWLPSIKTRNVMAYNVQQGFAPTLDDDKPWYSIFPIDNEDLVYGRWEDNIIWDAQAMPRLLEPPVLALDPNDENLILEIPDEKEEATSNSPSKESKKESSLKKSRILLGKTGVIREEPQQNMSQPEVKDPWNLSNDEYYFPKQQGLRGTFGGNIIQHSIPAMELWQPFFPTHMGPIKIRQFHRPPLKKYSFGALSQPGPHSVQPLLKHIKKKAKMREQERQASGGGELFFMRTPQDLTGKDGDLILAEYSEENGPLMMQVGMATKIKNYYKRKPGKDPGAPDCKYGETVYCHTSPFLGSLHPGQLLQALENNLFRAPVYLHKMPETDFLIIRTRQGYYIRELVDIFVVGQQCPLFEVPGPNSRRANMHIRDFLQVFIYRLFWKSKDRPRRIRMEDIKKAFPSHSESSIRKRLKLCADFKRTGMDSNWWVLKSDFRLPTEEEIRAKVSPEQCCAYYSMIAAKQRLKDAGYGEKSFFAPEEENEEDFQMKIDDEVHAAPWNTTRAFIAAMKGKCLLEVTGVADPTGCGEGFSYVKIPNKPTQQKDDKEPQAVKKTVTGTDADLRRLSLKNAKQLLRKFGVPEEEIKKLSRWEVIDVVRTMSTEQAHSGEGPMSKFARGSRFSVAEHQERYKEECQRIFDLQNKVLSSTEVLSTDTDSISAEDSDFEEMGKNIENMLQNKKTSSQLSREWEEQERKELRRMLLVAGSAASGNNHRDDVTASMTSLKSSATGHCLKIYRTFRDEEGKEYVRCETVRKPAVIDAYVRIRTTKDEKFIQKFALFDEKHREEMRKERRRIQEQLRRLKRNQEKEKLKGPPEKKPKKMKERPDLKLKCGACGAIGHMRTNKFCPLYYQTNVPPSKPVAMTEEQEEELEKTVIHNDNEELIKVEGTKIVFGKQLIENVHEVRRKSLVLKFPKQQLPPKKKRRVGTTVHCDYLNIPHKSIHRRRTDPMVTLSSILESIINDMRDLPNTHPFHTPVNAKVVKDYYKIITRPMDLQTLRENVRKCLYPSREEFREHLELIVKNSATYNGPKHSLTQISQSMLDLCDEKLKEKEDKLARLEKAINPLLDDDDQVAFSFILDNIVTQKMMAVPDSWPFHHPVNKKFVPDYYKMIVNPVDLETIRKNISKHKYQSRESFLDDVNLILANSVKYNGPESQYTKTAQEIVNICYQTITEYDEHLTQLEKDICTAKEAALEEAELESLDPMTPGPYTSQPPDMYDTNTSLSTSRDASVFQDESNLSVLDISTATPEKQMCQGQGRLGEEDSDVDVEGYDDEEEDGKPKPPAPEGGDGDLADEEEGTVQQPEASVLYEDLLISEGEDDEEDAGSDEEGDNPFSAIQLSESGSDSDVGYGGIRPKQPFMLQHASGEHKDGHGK

[9] = molecular target: Macrophage colony-stimulating factor 1 receptor (Homo sapiens) (UniProt P07333); experiment: Inhibition of human recombinant FMS at 15 nM related to control ULK1
Chain of Macrophage colony-stimulating factor 1 receptor (Homo sapiens) (P07333 whole entry): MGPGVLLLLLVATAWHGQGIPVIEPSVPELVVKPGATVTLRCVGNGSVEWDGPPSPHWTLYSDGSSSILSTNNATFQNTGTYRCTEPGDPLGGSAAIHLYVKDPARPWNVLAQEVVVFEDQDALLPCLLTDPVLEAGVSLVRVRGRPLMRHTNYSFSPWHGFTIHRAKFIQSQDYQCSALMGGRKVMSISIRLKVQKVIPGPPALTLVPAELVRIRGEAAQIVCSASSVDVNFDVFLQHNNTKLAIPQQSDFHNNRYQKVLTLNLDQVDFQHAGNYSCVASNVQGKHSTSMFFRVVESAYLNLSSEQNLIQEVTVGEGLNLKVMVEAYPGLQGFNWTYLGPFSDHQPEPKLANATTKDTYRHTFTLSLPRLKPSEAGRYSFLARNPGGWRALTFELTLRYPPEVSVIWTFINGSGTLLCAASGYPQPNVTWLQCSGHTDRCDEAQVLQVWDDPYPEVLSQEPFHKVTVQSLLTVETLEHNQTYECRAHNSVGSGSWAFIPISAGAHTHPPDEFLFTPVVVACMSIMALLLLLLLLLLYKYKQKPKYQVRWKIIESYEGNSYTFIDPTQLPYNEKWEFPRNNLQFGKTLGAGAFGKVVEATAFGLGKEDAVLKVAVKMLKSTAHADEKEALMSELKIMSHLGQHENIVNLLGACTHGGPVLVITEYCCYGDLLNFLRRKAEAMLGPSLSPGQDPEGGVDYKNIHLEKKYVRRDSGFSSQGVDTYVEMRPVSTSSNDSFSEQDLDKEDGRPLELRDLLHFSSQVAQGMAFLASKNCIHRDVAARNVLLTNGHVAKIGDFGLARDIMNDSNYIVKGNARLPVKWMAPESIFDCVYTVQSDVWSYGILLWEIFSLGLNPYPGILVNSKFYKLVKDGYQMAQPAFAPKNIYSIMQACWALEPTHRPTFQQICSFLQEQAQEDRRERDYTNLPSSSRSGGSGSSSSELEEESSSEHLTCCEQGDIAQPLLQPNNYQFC

O=C(N[C@@H](C1CC1)C(F)(F)F)c1cc(-c2cnn3cc(-c4ccc(F)cc4)cnc23)cs1
inhibition [1]: 12% | inhibition [2]: 2% | fold change (FC) [3]: 1.07 | fold change (FC) [4]: 0.1 | inhibition [5]: 3% | fold change (FC) [6]: 0

CNC(=O)c1ccccc1Oc1nc(Nc2cc(OC)c(OC)c(OC)c2)ncc1Br
fold change (FC) [7]: 0 | fold change (FC) [8]: 0

CC(C)[C@H](NC(=O)c1cc(-c2cnn3cc(-c4ccc(OCCN5CCCCC5)cc4)cnc23)cs1)C(F)(F)F
fold change (FC) [9]: 0.19
